Experimental data from PMC12376074 (Toxicology in vitro : an international journal published in …, 2019).
pIC50: −log10 of the molar value. Where two headings read alike, the source gives them in different places.

What was measured:
[1] = MTT cell viability assay, CYP1B1 cells; format: cell-based; settings: human, HepG2 cells overexpressing human CYP1B1
HepG2 cells [2] = assay: MTT cell viability assay; format: cell-based, human; settings: read-out: IC50 on cell growth
[3] = MTT cell viability assay, CYP3A4 cells; format: cell-based; settings: human, HepG2 cells overexpressing CYP3A4, IC50, CYP3A4 overexpressing cells
Bcl-2, Mcl-1, Bax = assay: Western blot of Bcl-2 family proteins in HepG2 cells; format: cell-based, human; settings: 48 h
HepG2 cells [4] = assay: Caspase-3/7 activity measurement; format: cell-based, human; settings: 0.1 IC50, 0.5 IC50 and IC50, 48 h
cleaved caspase-3 = assay: Western blot of cleaved caspase-3 in HepG2 cells; format: cell-based, human; settings: 48 h
[5] = MTT cell viability assay, CYP2C8 cells; format: cell-based; settings: human, HepG2 cells overexpressing CYP2C8, IC50, CYP2C8 overexpressing cells, ADQ 1.56–50 μM
[6] = MTT cell viability assay, CYP3A5 cells; format: cell-based; settings: human, HepG2 cells overexpressing CYP3A5
[7] = test system: phosphorylation of p38, JNK, and ERK1/2; assay: Western blot of MAPK phosphorylation in HepG2 cells; format: cell-based, human; settings: 48 h
[8] = MTT cell viability assay, CYP vector cells; format: cell-based; settings: human, HepG2/CYP vector cells (empty-vector control), ADQ 1.56–50 μM
[9] = MTT cell viability assay, CYP2C19 cells; format: cell-based; settings: human, HepG2 cells overexpressing CYP2C19
[10] = MTT cell viability assay, CYP1A2 cells; format: cell-based; settings: human, HepG2 cells overexpressing CYP1A2
[11] = MTT cell viability assay, CYP1A1 cells; format: cell-based; settings: human, HepG2 cells overexpressing CYP1A1
[12] = test system: HepG2 cells overexpressing CYP2C8; assay: Toxicity of CYP inhibitor to CYP2C8 cells; format: cell-based, human; settings: 30 μM
CYP2C8 = assay: Western blot of CYP2C8 expression; format: cell-based, human; settings: 30 μM, CYP2C8 overexpressing cells, 48 h
Summary of the method: (§1)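 HepG2 cells overexpressing CYP2C8 or CYP3A4 were co-incubated 48 h with test compound, with or without 30 μM rifampicin or ketoconazole. RIPA lysates (protease inhibitors, 30 min on ice, 12,000g) were BCA-quantified, and 20–60 μg protein was run on 10% SDS-PAGE and blotted to PVDF. Blots were probed with goat polyclonal anti-CYP2C8 or mouse monoclonal anti-CYP3A4, detected by ECL, and quantified against β-actin.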

HepG2 cells [13] = assay: LDH release assay; format: cell-based, human; settings: 48 h, concentrations above the 0.5 IC50
[14] = cited from earlier work
[15] = test system: HepG2 cells overexpressing CYP3A4; assay: Toxicity of CYP inhibitor to CYP3A4 cells; format: cell-based, human; settings: 30 μM
CYP3A4 = assay: Western blot of CYP3A4 expression; format: cell-based, human; settings: 30 μM, CYP3A4 overexpressing cells, 48 h
Summary of the method: as §1

CCN(CC)Cc1cc(Nc2ccnc3cc(Cl)ccc23)ccc1O [ADQ, Amodiaquine]
IC50 at 48 h [1]: 25.7 µM
pIC50 (HepG2 cells [2]; Homo sapiens, HepG2, 48 h): 4.76
IC50 at 48 h ([3]; ADQ 1.56–50 μM): 14 µM
IC50 at 48 h ([3]; ADQ 3.13–50 μM, no CYP inhibitor): 14.8 µM
expression level of pro-apoptotic member Bax (Bcl-2, Mcl-1, Bax): increased
expression levels of anti-apoptotic members Bcl-2 and Mcl-1 (Bcl-2, Mcl-1, Bax): decreased
caspase-3/7 activity (HepG2 cells [4]): increased the activity of caspase-3/7 in a concentration-dependent manner
expression level of cleaved caspase-3 (cleaved caspase-3): increase
IC50 at 48 h [5]: 11.7 µM
IC50 at 48 h [6]: 17.1 µM
phosphorylation of p38, JNK, and ERK1/2 [7]: no change
IC50 at 48 h [8]: 17.1 µM
IC50 at 48 h [9]: 17.3 µM
IC50 at 48 h [10]: 18.7 µM
IC50 at 48 h [11]: 26.4 µM

CO[C@H]1/C=C/O[C@@]2(C)Oc3c(C)c(O)c4c(O)c(c(/C=N/N5CCN(C)CC5)c(O)c4c3C2=O)NC(=O)/C(C)=C\C=C\[C@H](C)[C@H](O)[C@@H](C)[C@@H](O)[C@@H](C)[C@H](OC(C)=O)[C@@H]1C [rifampicin]
toxicity of the CYP inhibitor to cells [12]: not toxic
expression level of CYP2C8 (CYP2C8): markedly reduced

CCNCc1cc(Nc2ccnc3cc(Cl)ccc23)ccc1O [NADQ, N-desethylamodiaquine]
pIC50 (HepG2 cells [2]; HepG2 cells, 1.56–50 μM, 48 h, MTT): 4.82
LDH release relative to vehicle control (HepG2 cells [13]): > 4 fold
expression level of pro-apoptotic member Bax (Bcl-2, Mcl-1, Bax): no change
expression levels of anti-apoptotic members Bcl-2 and Mcl-1 (Bcl-2, Mcl-1, Bax): no change
caspase-3/7 activity (HepG2 cells [4]): increased the activity of caspase-3/7 in a concentration-dependent manner
expression level of cleaved caspase-3 (cleaved caspase-3): increase
phosphorylation of p38, JNK, and ERK1/2 [7]: markedly increased
half-life (t1/2) of NADQ relative to ADQ (longer) ([14]; after oral administration of ADQ, ref Laurent et al., 1993, Scarsi et al., 2014): 20- to 50 fold
Cmax of NADQ in vivo relative to ADQ (higher) ([14]; in vivo, ref Lai et al., 2009): > 20 fold

CC(=O)N1CCN(c2ccc(OCC3COC(Cn4ccnc4)(c4ccc(Cl)cc4Cl)O3)cc2)CC1 (stereo not shown) [ketoconazole]
toxicity of the CYP inhibitor to cells [15]: not toxic
expression level of CYP3A4 (CYP3A4): markedly reduced
